These results are taken from ChEMBL document CHEMBL3751842, “Novel triazolothiadiazines act as potent anticancer agents in liver cancer cells through Akt and ASK-1 proteins” (Bioorg Med Chem, 2016).

Active and inactive are the calls of the source. The calls are words filed in the database; no cut-off is given here.

Test [1] addresses T1, Mitogen-activated protein kinase kinase kinase 5 (Homo sapiens) (UniProt Q99683).
T1 sequence (whole entry): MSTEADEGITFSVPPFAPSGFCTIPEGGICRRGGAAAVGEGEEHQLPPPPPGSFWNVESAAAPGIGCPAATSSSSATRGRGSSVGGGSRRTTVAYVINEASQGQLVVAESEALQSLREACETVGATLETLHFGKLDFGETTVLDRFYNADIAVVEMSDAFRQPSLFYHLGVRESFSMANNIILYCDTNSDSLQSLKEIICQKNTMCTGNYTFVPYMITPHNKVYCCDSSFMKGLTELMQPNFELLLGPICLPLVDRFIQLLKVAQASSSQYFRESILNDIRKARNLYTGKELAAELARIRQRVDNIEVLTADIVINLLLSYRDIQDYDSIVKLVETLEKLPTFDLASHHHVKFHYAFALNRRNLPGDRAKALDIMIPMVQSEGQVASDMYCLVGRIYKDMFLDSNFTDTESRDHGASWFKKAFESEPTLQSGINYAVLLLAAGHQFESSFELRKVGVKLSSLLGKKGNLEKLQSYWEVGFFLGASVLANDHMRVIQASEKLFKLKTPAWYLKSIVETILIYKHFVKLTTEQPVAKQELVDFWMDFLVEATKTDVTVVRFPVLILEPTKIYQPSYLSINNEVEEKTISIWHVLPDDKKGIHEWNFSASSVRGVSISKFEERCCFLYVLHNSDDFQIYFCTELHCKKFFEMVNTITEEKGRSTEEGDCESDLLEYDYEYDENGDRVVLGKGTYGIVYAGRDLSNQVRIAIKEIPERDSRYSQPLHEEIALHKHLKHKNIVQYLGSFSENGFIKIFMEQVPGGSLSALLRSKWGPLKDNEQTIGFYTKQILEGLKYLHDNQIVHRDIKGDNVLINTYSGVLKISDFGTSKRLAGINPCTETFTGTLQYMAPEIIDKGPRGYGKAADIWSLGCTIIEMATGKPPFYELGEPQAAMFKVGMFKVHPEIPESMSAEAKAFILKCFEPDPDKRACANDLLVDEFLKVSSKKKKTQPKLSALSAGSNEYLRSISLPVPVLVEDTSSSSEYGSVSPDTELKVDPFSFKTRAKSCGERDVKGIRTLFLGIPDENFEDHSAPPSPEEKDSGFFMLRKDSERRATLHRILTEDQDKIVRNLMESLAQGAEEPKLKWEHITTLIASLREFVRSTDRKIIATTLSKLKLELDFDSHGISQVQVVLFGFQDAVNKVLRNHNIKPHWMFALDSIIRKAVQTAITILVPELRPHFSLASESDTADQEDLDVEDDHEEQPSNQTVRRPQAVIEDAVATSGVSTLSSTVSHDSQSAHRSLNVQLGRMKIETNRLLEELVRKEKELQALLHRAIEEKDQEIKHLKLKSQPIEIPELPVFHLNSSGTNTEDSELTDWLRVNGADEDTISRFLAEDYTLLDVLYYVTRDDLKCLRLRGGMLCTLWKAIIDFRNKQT
Kind of test: Activation of ASK1 in human HuH7 cells assessed as Ser966 phosphorylation after 24 to 48 hrs by Western blot analysis. The note with it: Huh-7. It counts as cell-based. Put shortly:
(§1)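 Cells were exposed to compound or DMSO control for 24 or 48 h. Lysates were loaded at […] protein per lane and immunoblotted with antibodies diluted 1:100 to 1:500 in 5% BSA-TBS-T. Targets were p-Akt (Ser473), Akt, p-GSK3-α/β (Ser21/9), GSK3-α/β, SAPK/JNK, p-SAPK/JNK (Thr183/Tyr185), PARP, p-β-catenin, β-catenin, cyclin D1, p-ASK1 (S83) and p-ASK1 (S966). Actin served as the loading control.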
(In western blotting, separated proteins are transferred to a membrane and probed.)

The target in test [2] is T1, Mitogen-activated protein kinase kinase kinase 5 (Homo sapiens). Put plainly: Activation of ASK1 in human HuH7 cells assessed as Ser83 phosphorylation after 24 to 48 hrs by Western blot analysis. It counts as cell-based. The note with it: Huh-7. Put shortly:
as §1

In test [3] the target is RAC-alpha serine/threonine-protein kinase (Homo sapiens) (UniProt P31749). Put plainly: Inhibition of Akt phosphorylation in human HuH7 cells after 24 to 48 hrs by Western blot analysis. It counts as cell-based. The note with it: Huh-7. Put shortly:
as §1

Test [4] addresses T2, Catenin beta-1 (Homo sapiens) (UniProt P35222).
T2 sequence (whole entry): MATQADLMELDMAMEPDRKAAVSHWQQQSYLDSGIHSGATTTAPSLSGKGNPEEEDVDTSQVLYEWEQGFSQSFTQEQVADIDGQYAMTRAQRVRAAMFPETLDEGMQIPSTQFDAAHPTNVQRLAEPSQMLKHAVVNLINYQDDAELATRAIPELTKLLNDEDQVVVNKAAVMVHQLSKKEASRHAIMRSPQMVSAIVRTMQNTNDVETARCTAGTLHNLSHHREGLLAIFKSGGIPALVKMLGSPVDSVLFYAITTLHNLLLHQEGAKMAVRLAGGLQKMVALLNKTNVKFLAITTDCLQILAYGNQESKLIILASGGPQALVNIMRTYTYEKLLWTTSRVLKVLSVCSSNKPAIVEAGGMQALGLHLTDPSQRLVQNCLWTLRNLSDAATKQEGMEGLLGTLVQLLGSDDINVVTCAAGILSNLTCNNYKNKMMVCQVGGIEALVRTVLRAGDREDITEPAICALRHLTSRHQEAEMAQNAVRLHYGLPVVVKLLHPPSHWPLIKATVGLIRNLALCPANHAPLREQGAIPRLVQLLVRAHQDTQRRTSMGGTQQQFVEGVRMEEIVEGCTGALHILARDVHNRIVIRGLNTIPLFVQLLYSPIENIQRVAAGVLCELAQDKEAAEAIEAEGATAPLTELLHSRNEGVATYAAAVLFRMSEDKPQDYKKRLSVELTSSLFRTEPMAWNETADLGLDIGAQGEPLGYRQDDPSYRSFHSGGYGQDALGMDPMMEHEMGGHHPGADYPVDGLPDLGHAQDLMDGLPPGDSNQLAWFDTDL
Put plainly: Induction of beta-catenin phosphorylation in human Mahlavu cells after 24 to 48 hrs by Western blot analysis. Type of test: cell-based. Put shortly:
as §1

The test system of another test is Mahlavu. Kind of test: Induction of apoptosis in human Mahlavu cells assessed as PARP cleavage after 24 to 48 hrs by Western blot analysis. Type of test: functional, cell-based. Put shortly:
as §1

A further test relates to MCF7. Kind of test: Cytotoxicity against human MCF7 cells assessed as growth inhibition after 72 hrs by sulforhodamine B assay. It counts as functional, cell-based. The conditions noted are these: Homo sapiens, MCF7, 72 h; read-out: IC50. Put shortly:
(§2)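 Cells were grown at 37°C, 5% CO2 in DMEM with 10% FBS. They were seeded at 1000–3000 cells/well, grown 24 h, then exposed to compound at 2.5–40 µM for 72 h. Cells were fixed in 10% TCA for 1 h at 4°C, stained with 0.4% SRB in 1% acetic acid for 10 min, and the dye solubilized in 10 mM Tris. Absorbance was read at 515 nm; runs were in triplicate; IC50 was calculated, with fits of R2 0.8–1 accepted.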
(Sulforhodamine B stains cellular protein and so reports cell mass.)

A short description of test [5]: Cytotoxicity against human FOCUS cells assessed as growth inhibition after 72 hrs by sulforhodamine B assay. The conditions noted are these: Homo sapiens, FOCUS, 72 h; read-out: IC50. Type of test: functional, cell-based. Put shortly:
as §2

A short description of test [6]: Cytotoxicity against human SNU475 cells assessed as growth inhibition after 72 hrs by sulforhodamine B assay. Type of test: functional, cell-based, SNU-475. The note with it: Homo sapiens, SNU-475, 72 h; read-out: IC50. Put shortly: as §2

Chain of RAC-alpha serine/threonine-protein kinase (Homo sapiens) (P31749 whole entry): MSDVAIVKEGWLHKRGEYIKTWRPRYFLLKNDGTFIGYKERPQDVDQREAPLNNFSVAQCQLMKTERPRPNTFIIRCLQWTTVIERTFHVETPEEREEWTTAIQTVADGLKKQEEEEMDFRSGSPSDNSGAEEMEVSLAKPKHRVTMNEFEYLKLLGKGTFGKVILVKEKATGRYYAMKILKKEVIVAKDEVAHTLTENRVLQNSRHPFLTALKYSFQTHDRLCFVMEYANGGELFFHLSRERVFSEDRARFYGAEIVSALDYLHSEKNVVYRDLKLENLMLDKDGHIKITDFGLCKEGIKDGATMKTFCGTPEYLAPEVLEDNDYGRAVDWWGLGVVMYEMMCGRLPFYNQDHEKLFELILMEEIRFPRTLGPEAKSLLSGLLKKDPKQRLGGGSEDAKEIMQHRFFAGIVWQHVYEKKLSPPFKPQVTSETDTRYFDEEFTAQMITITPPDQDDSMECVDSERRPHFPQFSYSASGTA

In the case of `Cc1ccc(C2=Nn3c(nnc3C(C)c3ccc(CC(C)C)cc3)SC2)cc1` (stereo unspecified), the result (in test [1]; in test [2]; in test [4]; in the test with Mahlavu) was Active. For the same compound, the inhibition entry in test [3] is “Active”. Moreover, the IC50 (usually the midpoint of a concentration-inhibition curve) in the test with MCF7 worked out at 6.3 µM; in test [5], 6.8 µM; in test [6] it was 8.7 µM.

For the compound `COc1ccc(C2=Nn3c(nnc3C(C)c3ccc(CC(C)C)cc3)SC2)cc1` (stereo unspecified), the result (in test [1]; in test [2]; in test [4]; in the test on Mahlavu) was Active. Further, in test [3], the inhibition result was “Active”. In addition, the IC50 in the test on MCF7 was found to be 5.2 µM; in test [5], 2.4 µM; in test [6], 8.5 µM.
